# High-throughput results (PubChem BioAssay)
# Shown are actives, neighbours in structure and some others; about 2.8% of the full set was active somewhere.
# ASAP1 inh: blocks human ASAP1-stimulated Arf1 GTP hydrolysis; actives 0.19% (n = 360,000); GDP FP detection; inhibition, % at 16.5 µM; Q9ULH1; in the data active = inhibition above about 25%;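 also: 0% = vehicle with enzyme and substrate and 100% = no enzyme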
# Target sequence (Q9ULH1 325-724 limits assumed): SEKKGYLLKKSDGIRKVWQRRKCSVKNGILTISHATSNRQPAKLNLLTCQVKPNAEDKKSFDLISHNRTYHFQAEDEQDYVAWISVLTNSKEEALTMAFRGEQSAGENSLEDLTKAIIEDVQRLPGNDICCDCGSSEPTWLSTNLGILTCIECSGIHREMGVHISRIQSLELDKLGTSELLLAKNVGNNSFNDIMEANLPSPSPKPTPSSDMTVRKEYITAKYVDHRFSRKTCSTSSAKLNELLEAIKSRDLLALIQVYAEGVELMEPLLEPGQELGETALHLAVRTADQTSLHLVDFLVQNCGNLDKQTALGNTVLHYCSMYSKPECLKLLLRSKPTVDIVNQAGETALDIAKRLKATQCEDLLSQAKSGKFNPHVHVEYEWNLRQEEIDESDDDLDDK
# ARFGAP1 inhibitor: inhibits rat ARF GTPase activating protein 1; actives 0.26% (n = 360,000); Q62848; inhibition, % at 16.5 µM; Arfgap1-stimulated ARF1 GTP hydrolysis, GDP FP detection; AID 651572;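 active = inhibition above a per-plate limit, mean inhibition of low control wells plus 3 SD, cut at about 25% in these data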;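 also: 0% = DMSO wells with enzyme and 100% = wells lacking Arfgap1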
# Target sequence (Q62848 1-136 limits assumed): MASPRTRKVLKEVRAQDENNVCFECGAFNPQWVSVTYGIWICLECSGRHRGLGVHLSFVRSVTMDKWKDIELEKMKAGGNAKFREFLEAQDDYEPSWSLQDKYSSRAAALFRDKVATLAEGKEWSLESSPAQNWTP
#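 System: truncated rat Arfgap1 GAP domain / Medium: HEPES-based buffer, pH 7.5 / Also added: N-terminally truncated human ARF1-GTP substrate / Incubation: enzyme reaction 120 min at 25 °C after 20 min preincubation / Measured by: FP of antibody-bound GDP Alexa 633 tracer, ex 620/em 688 nm / Replicates: singlicate, each compound tested once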
# pPAFAH inh: pPAFAH (human) enzyme inhibition. recombinant pPAFAH, FP-rhodamine probe fluorescence polarization. inhibition, % at 3.39 µM. Q13093. actives 1.5% (n = 330,000). AID 463082;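 active = inhibition above the mean inhibition across the screen plus 3 SD, cut at about 25% in these data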;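 also: inhibitors block binding of the rhodamine activity-based probe so polarization drops; 0% = enzyme with DMSO and 100% = wells lacking pPAFAH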
# PAFAH1B3 FP inh: PAFAH1B3 (human) inhibition; recombinant PAFAH1B3, FP-rhodamine probe, fluorescence polarization; actives 0.28% (n = 340,000); AID 492972; Q15102; inhibition, % at 3.39 µM;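 active = inhibition above the screen-wide average of all tested compounds plus 3 SD, cut at about 25% in these data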;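 also: 0% = enzyme with DMSO only and 100% = wells lacking PAFAH1B3 protein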
# PAFAH1B2 inh: blocks human PAF acetylhydrolase 1b catalytic subunit 2; P68402; recombinant PAFAH1B2, FP-rhodamine activity probe, fluorescence polarization; inhibition, % at 3.39 µM; actives 1.2% (n = 340,000); AID 492953;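 active = inhibition above the mean of all tested compounds plus 3 SD, cut at about 24% in these data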;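 also: 0% = enzyme with DMSO and 100% = wells lacking PAFAH1B2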
# PAFAH2 FP inh: PAFAH2 (human) inhibition; AID 492956; Q99487; recombinant PAFAH2, FP-rhodamine activity probe, fluorescence polarization; actives 0.99% (n = 340,000); inhibition, % at 3.39 µM;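 active = inhibition above the mean over all tested compounds plus 3 SD, cut at about 30% in these data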;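 also: inhibitors block probe labeling of enzyme so polarization drops; 0% = enzyme with DMSO and 100% = wells lacking PAFAH2 protein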
# pPAFAH FP conf: pPAFAH (human) inhibition, confirmed; shares compounds with pPAFAH inh; recombinant pPAFAH, FP-Rh probe fluorescence polarization; inhibition, % at 3.39 µM; actives 72% (n = 2,300); AID 463230;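 active = mean inhibition of the triplicate above the hit cutoff set for the earlier primary screen, cut at about 25% in these data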;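 also: 0% = enzyme with DMSO and 100% = wells lacking pPAFAH enzyme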
# * marks the source's active call; other numbers are inactive results; / = no result given.
SMILES,ASAP1 inh,ARFGAP1 inhibitor,pPAFAH inh,PAFAH1B3 FP inh,PAFAH1B2 inh,PAFAH2 FP inh,pPAFAH FP conf
CC(=O)Oc1cccc(C2=CC(=O)CC(C)(C)C2=O)c1,-5,-2,/,/,/,/,/
CC(C)(C)N(Cc1ccccc1)C(=O)CSc1nc2ccccc2c(=O)[nH]1,-1,-4,0,3,9,-9,/
COC(=O)c1sc2nc(C)cc(C)c2c1N,3,-9,3,6,2,0,/
Cc1ccc(S(=O)(=O)N(C)c2cccc3c2S(=O)(=O)N([C@H](C)c2ccccc2)C[C@@H](COCc2ccccc2)O3)cc1,5,-2,/,/,/,/,/
O=C(N/N=C/c1ccncc1)c1ccc2c(c1)OCO2,-14,16,41*,5,2,9,-4
CCCCOc1ccc(-c2cc(C(=O)NNC(=S)NCC)c3ccccc3n2)cc1,/,/,42*,12,1,0,51*
CN(C)C(=S)Nc1cccc(-c2n[nH]c(=S)o2)c1,1,-1,3,8,-1,-1,/
C[C@@H](C(=O)OCC(=O)c1ccccc1)N1C(=O)C2CCCCC2C1=O (some centres undefined),5,-11,16,17,3,20,/
CCOc1ccc(NS(=O)(=O)c2ccc(C(=O)NCC(c3ccc(OC)cc3)N3CCCC3)cc2)cc1 (centres undefined),5,10,49*,3,2,8,41*
COC(=O)/C(=C/Nc1ccc(O)cc1)[N+](=O)[O-],2,11,37*,5,5,-6,2
Cc1ccc(S(=O)(=O)N(CC(=O)Nc2cccc([N+](=O)[O-])c2)C(=O)N2CCN(C)CC2)cc1,-13,-10,/,3,2,0,/
CC1=C(C(=O)Nc2ccc(C(=O)N3CCN(c4cccc(Cl)c4)CC3)cc2)SCCO1,2,-3,42*,0,0,4,24
CCn1c2ccccc2c2cc(NC(=O)CN(C)CC(=O)Nc3ccc(N4CCOCC4)cc3)ccc21,3,3,38*,4,5,1,39*
Cc1cc(C)c2c(CN3CCCC3)cc(=O)oc2c1,-7,10,/,/,/,/,/
COc1cc(/C=N/Nc2ccc(Cl)c(C(=O)O)c2)ccc1OC(=O)c1ccc(F)cc1,8,10,3,12,1,4,/
COc1ccc(C(=O)NC2CCN(S(=O)(=O)c3ccc(C)cc3)CC2)cc1,2,-4,9,9,4,-3,/
C[C@@H]1COc2cccc(N3CCCCC3)c2S(=O)(=O)N1,-4,-2,/,/,/,/,/
COc1ccc(N2CCC(CNC(=O)Nc3ccc(Cl)cc3)C2)cc1 (centres undefined),-4,5,36*,6,0,-5,5
CC1=C(C(=O)Nc2ccc(CC(=O)NCc3ccc(OC(C)C)cc3)cc2)SCCO1,-7,9,38*,6,5,13,19
C[C@@H]1ON(C)[C@H]2C[C@H]3c4[nH]c5c(-c6ccccc6)cccc5c4CCN3C[C@@H]12,5,10,/,/,/,/,/
C[C@H](CO)N1C[C@H](C)[C@@H](CN(C)C(=O)Nc2ccc(C(F)(F)F)cc2)Oc2ccc(NS(=O)(=O)c3ccccc3)cc2C1=O,9,12,76*,0,4,2,68*
Cn1cccc1C(=O)OCC(=O)c1cc2ccccc2o1,-16,-1,23,2,1,18,/
Cc1cc(NC(=O)CSCC(=O)Nc2cc(C(F)(F)F)ccc2N2CCCC2)no1,5,-2,2,-6,5,8,/
O=C(/C=C1\NC2(CCCC2)Cc2ccccc21)C(=O)N/N=C/c1ccc(O)c(O)c1,13,2,48*,15,8,34*,87*
Nc1ccc(N=Nc2ccccc2)c(N)n1,22,4,2,9,-1,1,/
SMILES,ASAP1 inh,ARFGAP1 inhibitor,pPAFAH inh,PAFAH1B3 FP inh,PAFAH1B2 inh,PAFAH2 FP inh,pPAFAH FP conf
Cc1cc(/C=C(\C#N)C(=O)NCC2CCCO2)c(C)n1-c1ccc(Cl)cc1 (centres undefined),7,-1,67*,-8,2,4,69*
C/C(=N\NC(=O)c1cc2ccccc2cc1O)c1ccccn1,-5,9,48*,9,5,1,-2
O=C(CSc1nc2ccccc2s1)Nc1ccc(N2CCOCC2)c(Cl)c1,15,1,7,3,2,4,/
O=c1[nH]nc(CNc2ccc(O)cc2)c2ccccc12,6,11,59*,17,8,15,-6
CC(C)(C)c1ccc(OCc2ccc(C(=O)N/N=C/c3ccc(O)c(O)c3)cc2)cc1,7,-9,43*,17,-8,2,74*
CCOC(=O)C1=CCN(S(=O)(=O)c2ccccc2Cl)C1c1cccc(C)c1 (centres undefined),5,-3,/,/,/,/,/
C[C@@H](NC(=O)c1nc[nH]c1C(=O)N[C@@H](CCCCNC(=O)OC(C)(C)C)C(=O)OC(C)(C)C)c1ccccc1,-4,-3,35*,8,7,-1,30*
CC1(C)CC2(OC2c2ccccc2[N+](=O)[O-])C(=O)c2ccccc21 (centres undefined),4,-18,/,/,/,/,/
O=C(/C=C/c1cccs1)c1cc(Br)ccc1OC(=O)N1CCOCC1,-14,-5,64*,0,3,84*,61*
Cc1ccc(N2C(=O)c3ccccc3C2C(=O)c2ccc(O)cc2O)cc1 (centres undefined),-26,-8,47*,9,0,9,5
COc1ccc(N2CCC(CNC(=O)Nc3cccc(OC)c3)C2)cc1 (centres undefined),3,-12,4,7,3,2,/
Nc1ccc(CNC(=O)OCC2c3ccccc3-c3ccccc32)cc1,10,11,2,8,3,0,/
CC(=O)N1CCN(c2ccc(Nc3nc(C)nc4c3oc3ccccc34)cc2)CC1,7,-6,40*,2,6,2,34*
COc1cccc(OCc2cc(/C=N/Nc3ccc(C(=O)O)cc3)ccc2OC)c1,15,17,39*,-1,0,15,65*
COc1ccc(CNc2ncnc3c2[nH]c2cc(OC)c(OC)cc23)cc1,-4,0,36*,19,11,12,22
COc1ccc(/C=N/N2C(C)CCCC2C)cc1O (centres undefined),12,9,-2,4,3,-4,/
COc1ccc(Br)cc1/C=c1\sc2nc(-c3ccco3)nn2c1=O,9,-2,44*,-5,-6,0,20
O=C1CC(=C2c3ccccc3-c3ccccc32)C(=O)N1CCCCN1CCN(c2ccccc2)CC1,/,/,41*,-4,-1,4,19
CCOC(=O)c1ccc(COC(=O)c2nonc2N)cc1,-3,-10,4,8,4,8,/
COc1cc(OC)cc(C(=O)NC2CCCN(Cc3ccc(Cl)cc3)C2)c1 (centres undefined),8,15,-4,7,2,1,/
